# Assay: Toxicity liver stage against HepG2, at 10uM
# Type: cell-based
# Set-up: test concentration 10 uM, cell line HepG2-A16-CD81EGFP
# Details: human, HepG2-A16-CD81EGFP cells; read-out: INHIBITION
# Summary of the method: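 Uninfected HepG2-A16-CD81EGFP cells, 3 × 10^3 per well, 1536-well, plated on prespotted compound at 10 μM final, parasite-free screening media added to match infected plates; puromycin 10 μM positive, DMSO 0.5% negative; run in parallel with 48 h PbLuc assay at 37 °C, 5% CO2; viability by CellTiter-Glo luminescence, normalized to controls.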
smiles,measurement,value
CNC(=O)C(C)(C)N1CCC[C@H]1C(=O)NC1CC1,cytotoxicity at 10 µM,4.82%
CC(C)c1noc([C@@H]2C[C@H](NS(=O)(=O)Cc3ccccc3)CN2C)n1,cytotoxicity at 10 µM,-2.1%
Cc1cc2c(C)cc(O)cc2c(=O)o1,cytotoxicity at 10 µM,5.73%
CSCC[C@H](NC(=O)CCn1cc(C(C)=O)c2ccccc21)C(=O)O,cytotoxicity at 10 µM,-3.91%
O=C(NC1CC1)c1cccc(Oc2ccc3nncn3n2)c1,cytotoxicity at 10 µM,-5.29%
Cc1cc(Br)c2c(c1)C1(CC(=O)Nc3c1cnn3C(C)C)C(=O)N2 (configuration not stated),cytotoxicity at 10 µM,-10.3%
CCNC(=O)N1CCC2(CC1)CCn1c(-c3ccccc3)cnc12,cytotoxicity at 10 µM,-8.19%
O=C(CO)N1CC2(CCN(c3ccccc3)C2)C1,cytotoxicity at 10 µM,8.98%
CCN1CC2(CCN(C(=O)N(C)C)CC2)COc2ccccc2S1(=O)=O,cytotoxicity at 10 µM,6.55%
CN1CCN(C(=O)Cc2ccccn2)Cc2cccnc21,cytotoxicity at 10 µM,-7.01%
Cn1cc(CN2CCc3c(COCc4ccncc4)cncc3C2)cn1,cytotoxicity at 10 µM,-2.37%
O=C(c1ncccn1)N1C[C@@H]2COC[C@]2(c2nnc(C3CC3)o2)C1,cytotoxicity at 10 µM,-1.31%
O=C1CC(c2ccc(C(=O)O)cc2)c2ncn(-c3cccnc3)c2N1 (configuration not stated),cytotoxicity at 10 µM,-1.64%
CC(C)n1ncc2c1NC(=O)CC21C(=O)Nc2c(Cl)cc(Cl)cc21 (configuration not stated),cytotoxicity at 10 µM,3.38%
CCCN1C(=O)CC(N2CCN(c3ccc(F)cc3)CC2)C1=O (configuration not stated),cytotoxicity at 10 µM,-3.03%
CCOc1cccc(C(=O)Nc2ccn(CC)n2)c1,cytotoxicity at 10 µM,8.19%
CCc1cc(C(=O)N2CCCC(c3cc(=O)nc4n3CCC4)C2)no1 (configuration not stated),cytotoxicity at 10 µM,-2.6%
COCCC(=O)N1CCC(c2ccc3c(NC(C)C)n[nH]c3n2)C1 (configuration not stated),cytotoxicity at 10 µM,0.691%
Cc1cc(C)nc(C2CCN(C3CCCCC3)C2)n1 (configuration not stated),cytotoxicity at 10 µM,7.33%
CCn1ncc(C(=O)NCCc2nc(-c3cccnc3)n[nH]2)c1C,cytotoxicity at 10 µM,1.94%
O=C(O)[C@@H]1CCN(C(=O)c2cscn2)[C@@H]1c1ccc(F)cc1,cytotoxicity at 10 µM,4.97%
CN(C)C(=O)c1c[nH]nc1C1CCN(S(=O)(=O)c2ccccc2)CC1,cytotoxicity at 10 µM,-0.358%
O=C(Nc1ccccn1)C1CCN(C(=O)COc2ccccc2F)C1 (configuration not stated),cytotoxicity at 10 µM,-24.6%
CCc1nnc(Nc2cccc(C3CCCN(CC(C)(C)C)C3)n2)s1 (configuration not stated),cytotoxicity at 10 µM,-33.9%
CN1CC(c2cc(O)nc(NCc3cccc(F)c3)n2)CC1=O (configuration not stated),cytotoxicity at 10 µM,1.96%
CC(C)C1=NOC2(CCN(S(C)(=O)=O)CC2)C1,cytotoxicity at 10 µM,6.47%
CC(C)NC(=O)CCNC(=O)CCc1cc(Br)cs1,cytotoxicity at 10 µM,-3.16%
CSc1ccsc1C(=O)NCCNC(=O)C1CC1,cytotoxicity at 10 µM,1.93%
O=C(O)c1ccc(-c2cscn2)cc1,cytotoxicity at 10 µM,7.68%
CCc1ncc(CN(C)C2CCN(c3sccc3C#N)C2=O)s1 (configuration not stated),cytotoxicity at 10 µM,-0.876%
CCc1ccc(CC)c(NCc2cnc(N3CCOCC3)nc2)c1,cytotoxicity at 10 µM,0.898%
CCSCc1csc(-c2ccc(S(C)(=O)=O)cc2)n1,cytotoxicity at 10 µM,8.21%
CCc1[nH]ncc1C(=O)N1CCN(c2nccc(OC)n2)CC1,cytotoxicity at 10 µM,0.296%
CNS(=O)(=O)c1ccc(CNC(=O)C2CCCN(C)C2)cc1 (configuration not stated),cytotoxicity at 10 µM,-10.5%
Cc1cc(NC(=O)NCCOc2ccc(Cl)cn2)no1,cytotoxicity at 10 µM,9.08%
CN(C)c1ncccc1CNC(=O)c1csc(Br)c1,cytotoxicity at 10 µM,-1.35%
Cc1ccccc1C1(CNC(=O)N2CCC(CC(N)=O)CC2)CC1,cytotoxicity at 10 µM,4.48%
CCc1ncc(C(=O)N2CCOCC2CC(=O)c2ccccc2)s1 (configuration not stated),cytotoxicity at 10 µM,2.58%
Cn1c(=O)ccn(CC(=O)NCC2Cc3ccccc3O2)c1=O (configuration not stated),cytotoxicity at 10 µM,-0.387%
O=C(Cn1cc(Cl)cn1)Nc1ccc2c(c1)OCO2,cytotoxicity at 10 µM,4.57%
O=C(Nc1ccc2c(ccn2CCN2CCOCC2)c1)c1ccncc1,cytotoxicity at 10 µM,-2.9%
CCN1CCN(CC(O)c2ccc(Br)cc2)CC1 (configuration not stated),cytotoxicity at 10 µM,-6.95%
Cc1cnn(C2CN(CC(=O)NCC3(c4ccccc4)CC3)C2)c1,cytotoxicity at 10 µM,-10.9%
Cc1nc(CN2CCN(C(=O)CCC(=O)c3ccccc3)CC2)no1,cytotoxicity at 10 µM,3.7%
CCC(C)(NCC(=O)OC)c1nc(C)cs1 (configuration not stated),cytotoxicity at 10 µM,-3.94%
O=C(Nc1cc(Cl)ccn1)c1nc(N2CCCC2)ncc1Cl,cytotoxicity at 10 µM,-9.26%
N#Cc1cc(NC(=O)c2cscn2)ccc1N1CCC(O)CC1,cytotoxicity at 10 µM,6.59%
O=C1CC2(CCCCC2)C(=O)N1CC(O)COCc1ccccc1F (configuration not stated),cytotoxicity at 10 µM,0.611%
CCn1nc2c(cc1=O)CN(CC(=O)Nc1cc(C)no1)CC2,cytotoxicity at 10 µM,-5.22%
C=C(C)CN1CCCC(NS(C)(=O)=O)C1 (configuration not stated),cytotoxicity at 10 µM,4.21%
COCCN1CCC(NC(=O)C(C)C)CC1,cytotoxicity at 10 µM,-2.45%
O=S(=O)(c1ccc2c(c1)OCCO2)N1CCC(OCc2ccccn2)C1 (configuration not stated),cytotoxicity at 10 µM,-1.18%
Cc1ccc(N2CCCC(NC(=O)Cc3csc(C)n3)C2=O)cc1 (configuration not stated),cytotoxicity at 10 µM,-1.31%
CCOCC1CCN(C(=O)Nc2ccc3c(c2)CCCN3C)C1 (configuration not stated),cytotoxicity at 10 µM,10.1%
CSc1ccc(NCc2csc(C)n2)cc1F,cytotoxicity at 10 µM,-6.54%
CCC(=O)N1CSCC1C(=O)Nc1ccccc1-c1cccs1 (configuration not stated),cytotoxicity at 10 µM,-3.8%
CC(C(=O)N1CCc2ccccc21)N1CCc2cncnc2C1 (configuration not stated),cytotoxicity at 10 µM,0.693%
CN1CC(C(=O)NC2(c3cccc(F)c3)CCOCC2)CC1=O (configuration not stated),cytotoxicity at 10 µM,15.6%
Cc1cccc(N(CCC#N)S(=O)(=O)CC2CCCCO2)c1 (configuration not stated),cytotoxicity at 10 µM,6.48%
Cc1n[nH]cc1CNC(C(=O)N1CCOCC1)c1ccccc1 (configuration not stated),cytotoxicity at 10 µM,7.57%
CC(C)CNC(=O)c1ccc(NC(=O)NC(C)C)cc1Cl,cytotoxicity at 10 µM,5.92%
O=C1C(n2nnc(-c3ccsc3)n2)CCN1CC(F)(F)F (configuration not stated),cytotoxicity at 10 µM,0.519%
Cc1ccc(N2CCCC(N3CCC(N(C)C)CC3)C2=O)cc1 (configuration not stated),cytotoxicity at 10 µM,-5.16%
CCOc1ccc(CN2C(=O)CC3(CCCC3)C2=O)nc1,cytotoxicity at 10 µM,-4.01%
CCOCC(=O)N(C)c1ccc(F)c(Cl)c1,cytotoxicity at 10 µM,-3.99%
CCc1nsc(N2CCc3sccc3C2)n1,cytotoxicity at 10 µM,1.56%
COCCCNC(=O)C1(NC(=O)c2ccc3[nH]ncc3c2)CCCC1,cytotoxicity at 10 µM,-1.62%
O=S1(=O)CCC(N(CCc2ccc3c(c2)CCO3)C2CC2)C1 (configuration not stated),cytotoxicity at 10 µM,-0.532%
O=C(NCCn1cccc1)c1c(O)cc(F)cc1F,cytotoxicity at 10 µM,-5.22%
CCC(CC)c1cc(CNC(=O)N2CCCC(N(C)C)C2)on1 (configuration not stated),cytotoxicity at 10 µM,1.47%
CCc1nc(C2CCCN2Cc2nc(C3CC3)no2)no1 (configuration not stated),cytotoxicity at 10 µM,-21.4%
O=C(Cc1ccc2c(c1)CCO2)N1CCCCC1Cn1cccn1 (configuration not stated),cytotoxicity at 10 µM,-12.8%
CCOC(CC)C(=O)NCCC(=O)N1CCN(c2ccccn2)CC1 (configuration not stated),cytotoxicity at 10 µM,-7.4%
O=C(NCCc1nnc2n1CCC2)NCC1(c2cccc(F)c2)CC1,cytotoxicity at 10 µM,-7.94%
O=C(CC1CN(Cc2ccccc2)CCO1)Nc1ccccc1F (configuration not stated),cytotoxicity at 10 µM,-2.05%
CN(Cc1cncnc1)[C@H]1CN(C(=O)c2ccco2)[C@@H]2CCCO[C@@H]21,cytotoxicity at 10 µM,-101%
Cc1cccc(OC2CCN(C(=O)CNC(=O)N(C)C)CC2)c1,cytotoxicity at 10 µM,-0.951%
CO[C@H]1CNC[C@@H]1NC(=O)c1cc(C)nc2c(C)cc(C)cc12,cytotoxicity at 10 µM,4.12%
COc1nc2c(cc1C(=O)N1CCCCC1c1ccccn1)CCC2 (configuration not stated),cytotoxicity at 10 µM,-12.5%
CNc1nc(C)c(C(=O)N2CCCCC2CCc2ccc(O)cc2)s1 (configuration not stated),cytotoxicity at 10 µM,0.126%
Cc1cc(N2CCCC(O)CC2)n2nc(C)c(C)c2n1 (configuration not stated),cytotoxicity at 10 µM,7.46%
CCCOC(=O)N1CCCn2nc(C(=O)Nc3ccccc3)cc2C1,cytotoxicity at 10 µM,7.23%
Cn1cc(CNCC2(O)CCCN(Cc3ccc(F)c(F)c3)C2=O)cn1 (configuration not stated),cytotoxicity at 10 µM,-14.5%
COc1ccc(N2CCN(C(=O)CCn3nnnc3C)CC2(C)C)cc1,cytotoxicity at 10 µM,10.4%
Cc1ccncc1C(=O)N1CCCC(C(=O)CCc2ccccc2)C1 (configuration not stated),cytotoxicity at 10 µM,18%
CCOCC(O)CN1CCN(C(=O)c2cc(C)ccc2OC)CC1 (configuration not stated),cytotoxicity at 10 µM,5.35%
Cc1nn(C)c(Cl)c1C1CCCN1C(=O)CCNc1ncccn1 (configuration not stated),cytotoxicity at 10 µM,-7.42%
CCS(=O)(=O)N1CCN(C(=O)c2cnc3[nH]nc(C)c3c2)CC1,cytotoxicity at 10 µM,-5.68%
CC(C)c1ncc2c(n1)CN(Cc1cccc(C(N)=O)c1)CC2,cytotoxicity at 10 µM,-9.17%
COC(=O)c1ccc(N2CCN(C(=O)c3ccco3)C(C)C2)cc1 (configuration not stated),cytotoxicity at 10 µM,-8.15%
CCCc1noc(CCC(=O)N2CCCC2c2cccc(OC)c2)n1 (configuration not stated),cytotoxicity at 10 µM,-9.71%
c1ncn(CC2CCCN(Cc3nc(-c4ccoc4)no3)C2)n1 (configuration not stated),cytotoxicity at 10 µM,-1.43%
c1ccc2nc(N3CCOC(Cn4cccn4)C3)cnc2c1 (configuration not stated),cytotoxicity at 10 µM,-9.86%
CC(NC(=O)c1cccs1)C(=O)Nc1cccnc1N1CCCCC1 (configuration not stated),cytotoxicity at 10 µM,-8.94%
Cc1cnn(CC(C)NCc2ccc(OCc3nccn3C)cc2)c1 (configuration not stated),cytotoxicity at 10 µM,-10.7%
COc1ccccc1C(=O)N1CCC(Nc2ccc(C)nn2)CC1,cytotoxicity at 10 µM,-4.05%
Cc1cnn(CCNCc2nnc(-c3ccc(F)cc3)o2)c1,cytotoxicity at 10 µM,-43.9%
CC(NC(=O)Cn1ccc(=O)n(C)c1=O)c1cc(F)ccc1F (configuration not stated),cytotoxicity at 10 µM,-4.64%
CC(C)c1noc(C(C)N2CCN(Cc3noc(C(C)(C)C)n3)CC2)n1 (configuration not stated),cytotoxicity at 10 µM,-14.6%
COc1ccc(C(=O)N(C)Cc2nnc3ccccn23)cc1,cytotoxicity at 10 µM,3.45%
CCc1nc(CN2CCN(C(=O)c3cc(C)no3)CC2)cs1,cytotoxicity at 10 µM,-21.8%
CC(C(=O)NCc1cccc(N2CC=CC2)c1)n1cccn1 (configuration not stated),cytotoxicity at 10 µM,-5.07%
CCN(Cc1nc2c(cnn2C)c(=O)[nH]1)c1cccc(F)c1,cytotoxicity at 10 µM,-0.746%
Cc1ccccc1C(=O)N1CCC2(CCCN2CCN(C)C)CC1,cytotoxicity at 10 µM,3.56%
CCc1cnc(N2CC[C@H]3[C@H]2CC(=O)N3c2cccnc2)nc1,cytotoxicity at 10 µM,-9.62%
Cc1cc(C(=O)N2CCC3(CC2)CC(c2cccnc2)C(=O)N3C)no1 (configuration not stated),cytotoxicity at 10 µM,1.48%
CNC(=O)CN1CCCC12CCN(C(=O)c1ccccc1F)CC2,cytotoxicity at 10 µM,1.58%
O=C(NCC1CC1)[C@@H]1CC[C@@H]2[C@@H](CCN2Cc2ccco2)O1,cytotoxicity at 10 µM,4.62%
CC1c2ncc(COc3cccnc3)n2CCN1C(=O)Cc1ccco1 (configuration not stated),cytotoxicity at 10 µM,-5.13%
COC1COC2(CCN(c3ccc(C#N)cc3)CC2)C1 (configuration not stated),cytotoxicity at 10 µM,-79.6%
O=C(CC1CC1)N1CC[C@@H]2[C@H](CC1)N(Cc1cccnc1)CCS2(=O)=O,cytotoxicity at 10 µM,5.96%
c1cnc(N2CCN(C3CCC[C@@H]4CN(CC5CC5)C[C@H]34)CC2)nc1 (some centres not stated),cytotoxicity at 10 µM,8.97%
